Reference: ChEMBL document CHEMBL2046419, “Antibacterial anthraquinone derivatives from a sea anemone-derived fungus Nigrospora sp” (J Nat Prod, 2012)
Values after ≈ are worked out from the molar mass of the structure shown.

Tested on: Bacillus subtilis
Experiment: Antibacterial activity against Bacillus subtilis ATCC 6633 after 24 hrs by serial dilution technique
Assay type: functional
Conditions: ATCC 6633, 24 h

First: COc1cc(O)c2c(c1O)[C@H](OC)[C@H]1C[C@](C)(O)[C@H](O)C[C@H]1C2=O
Second: COc1cc(O)c2c(c1O)[C@H](O)[C@H]1C[C@](C)(O)[C@H](O)C[C@@H]1C2=O
The MIC of the first is higher: greater than 100 µM for the first, 12.5 µM (≈ 4.05 µg/mL) for the second.

`COc1cc(O)c2c(c1OC(C)=O)C(=O)c1cc(C)ccc1C2=O` and `COc1cc(O)c2c(c1O)C(=O)c1cc(C)ccc1C2=O` [AUSTROCORTIRUBIN] cannot be ordered by MIC: greater than 200 µM for the first, greater than 200 µM for the second.

For `COC1=CC(=O)c2c(O)c3c(c(O)c2C1=O)C[C@](C)(O)[C@H](OC(C)=O)C3`, the MIC was 0.78 µM (≈ 0.283 µg/mL).

Tested on: Bacillus cereus
Experiment: Antibacterial activity against Bacillus cereus ACCC 11077 after 24 hrs by serial dilution technique
Assay type: functional
Conditions: ACCC 11077, 24 h

Compared with `COc1cc(O)c2c(c1O)[C@H](OC)[C@H]1C[C@](C)(O)[C@H](O)C[C@H]1C2=O`, `COc1cc(O)c2c(c1O)[C@H](O)[C@H]1C[C@](C)(O)[C@H](O)C[C@@H]1C2=O` is 4-fold lower in MIC: 50 µM (≈ 16.9 µg/mL) for the first, 12.5 µM (≈ 4.05 µg/mL) for the second.

`COc1cc(O)c2c(c1OC(C)=O)C(=O)c1cc(C)ccc1C2=O` and `COc1cc(O)c2c(c1O)C(=O)c1cc(C)ccc1C2=O` [AUSTROCORTIRUBIN] cannot be ordered by MIC: greater than 200 µM for the first, greater than 200 µM for the second.

With `COC1=CC(=O)c2c(O)c3c(c(O)c2C1=O)C[C@](C)(O)[C@H](OC(C)=O)C3` the MIC was 0.0488 µM (≈ 0.0177 µg/mL).

Tested on: Micrococcus luteus
Experiment: Antibacterial activity against Micrococcus luteus ATCC 49732 after 24 hrs by serial dilution technique
Assay type: functional
Conditions: ATCC 49732, 24 h

First: COc1cc(O)c2c(c1O)[C@H](OC)[C@H]1C[C@](C)(O)[C@H](O)C[C@H]1C2=O
Second: COc1cc(O)c2c(c1O)[C@H](O)[C@H]1C[C@](C)(O)[C@H](O)C[C@@H]1C2=O
The MIC of the first is higher: greater than 100 µM for the first, 25 µM (≈ 8.11 µg/mL) for the second.

`COc1cc(O)c2c(c1OC(C)=O)C(=O)c1cc(C)ccc1C2=O` and `COc1cc(O)c2c(c1O)C(=O)c1cc(C)ccc1C2=O` [AUSTROCORTIRUBIN] cannot be ordered by MIC: greater than 200 µM for the first, greater than 200 µM for the second.

Molecule `COC1=CC(=O)c2c(O)c3c(c(O)c2C1=O)C[C@](C)(O)[C@H](OC(C)=O)C3` has an MIC of 100 µM (≈ 36.2 µg/mL).

Tested on: Staphylococcus aureus
Experiment: Antibacterial activity against Staphylococcus aureus ATCC 27154 after 24 hrs by serial dilution technique
Assay type: functional
Conditions: ATCC 27154, 24 h

Going from `COc1cc(O)c2c(c1O)[C@H](OC)[C@H]1C[C@](C)(O)[C@H](O)C[C@H]1C2=O` to `COc1cc(O)c2c(c1O)[C@H](O)[C@H]1C[C@](C)(O)[C@H](O)C[C@@H]1C2=O`, the MIC rises from 1.56 µM (≈ 0.528 µg/mL) to 25 µM (≈ 8.11 µg/mL) (16-fold).

`COc1cc(O)c2c(c1OC(C)=O)C(=O)c1cc(C)ccc1C2=O` and `COc1cc(O)c2c(c1O)C(=O)c1cc(C)ccc1C2=O` [AUSTROCORTIRUBIN] cannot be ordered by MIC: greater than 200 µM for the first, greater than 200 µM for the second.

Molecule `COC1=CC(=O)c2c(O)c3c(c(O)c2C1=O)C[C@](C)(O)[C@H](OC(C)=O)C3` has an MIC greater than 200 µM.

Tested on: Micrococcus
Experiment: Antibacterial activity against Micrococcus tetragenus ATCC 13623 after 24 hrs by serial dilution technique
Assay type: functional
Conditions: ATCC 13623, 24 h

Compared with `COc1cc(O)c2c(c1O)[C@H](OC)[C@H]1C[C@](C)(O)[C@H](O)C[C@H]1C2=O`, `COc1cc(O)c2c(c1O)[C@H](O)[C@H]1C[C@](C)(O)[C@H](O)C[C@@H]1C2=O` is 2-fold higher in MIC: 0.78 µM (≈ 0.264 µg/mL) for the first, 1.56 µM (≈ 0.506 µg/mL) for the second.

`COc1cc(O)c2c(c1OC(C)=O)C(=O)c1cc(C)ccc1C2=O` and `COc1cc(O)c2c(c1O)C(=O)c1cc(C)ccc1C2=O` [AUSTROCORTIRUBIN] cannot be ordered by MIC: greater than 200 µM for the first, greater than 200 µM for the second.

In the case of `COC1=CC(=O)c2c(O)c3c(c(O)c2C1=O)C[C@](C)(O)[C@H](OC(C)=O)C3`, the MIC is reported as 0.195 µM (≈ 0.0707 µg/mL).

Tested on: Escherichia coli
Experiment: Antibacterial activity against Escherichia coli ATCC 25922 after 24 hrs by serial dilution technique
Assay type: functional
Conditions: ATCC 25922, 24 h

Compared with `COc1cc(O)c2c(c1O)[C@H](OC)[C@H]1C[C@](C)(O)[C@H](O)C[C@H]1C2=O`, `COc1cc(O)c2c(c1O)[C@H](O)[C@H]1C[C@](C)(O)[C@H](O)C[C@@H]1C2=O` is 8-fold higher in MIC: 0.78 µM (≈ 0.264 µg/mL) for the first, 6.25 µM (≈ 2.03 µg/mL) for the second.

`COc1cc(O)c2c(c1OC(C)=O)C(=O)c1cc(C)ccc1C2=O` and `COc1cc(O)c2c(c1O)C(=O)c1cc(C)ccc1C2=O` [AUSTROCORTIRUBIN] cannot be ordered by MIC: greater than 200 µM for the first, greater than 200 µM for the second.

In the case of `COC1=CC(=O)c2c(O)c3c(c(O)c2C1=O)C[C@](C)(O)[C@H](OC(C)=O)C3`, the MIC is reported as greater than 200 µM.

Tested on: Vibrio anguillarum
Experiment: Antibacterial activity against Vibrio anguillarum ATCC 19019 after 24 hrs by serial dilution technique
Assay type: functional
Conditions: ATCC 19019, 24 h

First: COc1cc(O)c2c(c1O)[C@H](OC)[C@H]1C[C@](C)(O)[C@H](O)C[C@H]1C2=O
Second: COc1cc(O)c2c(c1O)[C@H](O)[C@H]1C[C@](C)(O)[C@H](O)C[C@@H]1C2=O
The MIC of the first is 16-fold higher: 25 µM (≈ 8.46 µg/mL) for the first, 1.56 µM (≈ 0.506 µg/mL) for the second.

`COc1cc(O)c2c(c1OC(C)=O)C(=O)c1cc(C)ccc1C2=O` and `COc1cc(O)c2c(c1O)C(=O)c1cc(C)ccc1C2=O` [AUSTROCORTIRUBIN] cannot be ordered by MIC: greater than 200 µM for the first, greater than 200 µM for the second.

For `COC1=CC(=O)c2c(O)c3c(c(O)c2C1=O)C[C@](C)(O)[C@H](OC(C)=O)C3`, the MIC was 0.0975 µM (≈ 0.0353 µg/mL).

Tested on: Vibrio parahaemolyticus
Experiment: Antibacterial activity against Vibrio parahaemolyticus ATCC 17802 after 24 hrs by serial dilution technique
Assay type: functional
Conditions: ATCC 17802, 24 h

Going from `COc1cc(O)c2c(c1O)[C@H](OC)[C@H]1C[C@](C)(O)[C@H](O)C[C@H]1C2=O` to `COc1cc(O)c2c(c1O)[C@H](O)[C@H]1C[C@](C)(O)[C@H](O)C[C@@H]1C2=O`, the MIC falls from 25 µM (≈ 8.46 µg/mL) to 12.5 µM (≈ 4.05 µg/mL) (2-fold).

`COc1cc(O)c2c(c1OC(C)=O)C(=O)c1cc(C)ccc1C2=O` and `COc1cc(O)c2c(c1O)C(=O)c1cc(C)ccc1C2=O` [AUSTROCORTIRUBIN] cannot be ordered by MIC: greater than 200 µM for the first, greater than 200 µM for the second.

`COC1=CC(=O)c2c(O)c3c(c(O)c2C1=O)C[C@](C)(O)[C@H](OC(C)=O)C3` showed an MIC of 0.78 µM (≈ 0.283 µg/mL).

Tested on: Bacillus cereus
Experiment: Ratio of ciprofloxacin MIC to compound MIC for Bacillus cereus ACCC 11077
Assay type: functional
Conditions: not given

`COC1=CC(=O)c2c(O)c3c(c(O)c2C1=O)C[C@](C)(O)[C@H](OC(C)=O)C3` showed a Ratio of 25.

Tested on: A549
Experiment: Cytotoxicity against human A549 cells by MTT assay
Assay type: functional, cell-based
Conditions: not given
Summary of the method: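 A549 human lung cancer cells, MTT read-out, mitomycin as positive control; IC50 reported in μM.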

`COc1cc(O)c2c(c1O)[C@H](OC)[C@H]1C[C@](C)(O)[C@H](O)C[C@H]1C2=O` and `COc1cc(O)c2c(c1O)[C@H](O)[C@H]1C[C@](C)(O)[C@H](O)C[C@@H]1C2=O` cannot be ordered by IC50: greater than 50 µM for the first, greater than 50 µM for the second.

First: COC1=CC(=O)c2c(O)c3c(c(O)c2C1=O)C[C@](C)(O)[C@H](OC(C)=O)C3
Second: COc1cc(O)c2c(c1O)C(=O)c1cc(C)ccc1C2=O [AUSTROCORTIRUBIN]
The IC50 of the first is lower: 5.25 µM for the first, greater than 50 µM for the second. The first is the more potent here.

Tested on: Staphylococcus albus
Experiment: Antibacterial activity against Staphylococcus albus ATCC 8799 after 24 hrs by serial dilution technique
Conditions: ATCC 8799, 24 h

`COc1cc(O)c2c(c1O)[C@H](OC)[C@H]1C[C@](C)(O)[C@H](O)C[C@H]1C2=O` and `COc1cc(O)c2c(c1O)[C@H](O)[C@H]1C[C@](C)(O)[C@H](O)C[C@@H]1C2=O` cannot be ordered by MIC: greater than 100 µM for the first, greater than 100 µM for the second.

`COc1cc(O)c2c(c1OC(C)=O)C(=O)c1cc(C)ccc1C2=O` and `COc1cc(O)c2c(c1O)C(=O)c1cc(C)ccc1C2=O` [AUSTROCORTIRUBIN] cannot be ordered by MIC: greater than 200 µM for the first, greater than 200 µM for the second.

Molecule `COC1=CC(=O)c2c(O)c3c(c(O)c2C1=O)C[C@](C)(O)[C@H](OC(C)=O)C3` has an MIC of 200 µM (≈ 72.5 µg/mL).
